We go through four compounds from ChEMBL document CHEMBL1134691, “3-Phenyl-5-acyloxymethyl-2H,5H-furan-2-ones: synthesis and biological activity of a novel group of potential antifungal drugs” (2001).

In brackets after ≈: the same amount, converted by molar mass.

Test [1] deals with Candida albicans. Nature of the test: Inhibition of Candida albicans ATCC 90028 for 48 hours in vitro. The class given is functional. As to conditions: Candida albicans, ATCC 90028, 48 h; read-out: MIC. Put shortly: (§1)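 NCCLS M27-A broth microdilution in RPMI 1640 with L-glutamine and 0.165 M MOPS, pH 7.0. Isolates kept on Sabouraud dextrose agar. Inoculum 5 × 10^3 cfu/mL final. Compounds were diluted in DMSO (≤2% final) and tested in 2-fold dilutions of 1000–0.24 µmol/L. Incubation at 35 °C, OD540 read at 24 and 48 h. MIC = 80% growth inhibition versus control; assays run twice in duplicate.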

Test [2] deals with Lichtheimia corymbifera. Nature of the test: In vitro inhibition of Absidia corymbifera 272 growth for 24 hours. The class given is functional. In short, it runs like this: (§2)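 Filamentous isolates tested by microdilution per NCCLS M27-A in RPMI 1640 plus L-glutamine, buffered with 0.165 M MOPS to pH 7.0. Final inoculum 5 × 10^3 cfu/mL. Compounds in DMSO (final ≤2%), 2-fold series over 1000–0.24 µmol/L. Plates held at 35 °C and read visually after 24 and 48 h. MIC taken as 80% inhibition of control growth; determined twice in duplicate.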

The test system of test [3] is Candida parapsilosis. Put plainly: Inhibition of Candida parapsilosis ATCC 22019 growth for 24 hours in vitro. The class given is functional. The settings on record: Lodderomyces parapsilosis, ATCC 22019, 24 h; read-out: MIC. Put shortly:
as §1

The subject of test [4] is Candida tropicalis. Put plainly: Inhibition of Candida tropicalis 156 growth for 24 hours in vitro. The class given is functional. The settings on record: Candida tropicalis, 24 h; read-out: MIC. Put shortly:
as §1

Test [5] has as its system Candida albicans. Put plainly: Inhibition of Candida albicans ATCC 90028 for 24 hours in vitro. The class given is functional. As to conditions: Candida albicans, ATCC 90028, 24 h; read-out: MIC. In short, it runs like this: as §1
Test [6] has as its system Clavispora lusitaniae. Put plainly: Inhibition of Candida lusitaniae 2446/I growth for 24 hours in vitro. The class given is functional. As to conditions: Clavispora lusitaniae, 24 h; read-out: MIC. Put shortly: as §1
Test [7] deals with Pichia kudriavzevii. Put plainly: Inhibition of Candida krusei ATCC 6258 growth for 24 hours in vitro. The class given is functional. In short, it runs like this: as §1
Test [8] relates to Lichtheimia corymbifera. Put plainly: In vitro inhibition of Absidia corymbifera 272 growth for 48 hours. The class given is functional. As to conditions: Lichtheimia corymbifera, 48 h; read-out: MIC. Put shortly:
as §2

Test [9] concerns Pichia kudriavzevii. Put plainly: Inhibition of Candida krusei E28 growth for 48 hours in vitro. The class given is functional. In short, it runs like this:
as §1

The subject of test [10] is Trichosporon beigelii. Put plainly: Inhibition of Trichosporon beigelli 1188 for 24 hours in vitro. As to conditions: Trichosporon beigelii, 24 h; read-out: MIC. The class given is functional. Put shortly: (§3)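 Microdilution following NCCLS M27-A. Medium: RPMI 1640 with L-glutamine, 0.165 M MOPS, pH 7.0. Final inoculum 5 × 10^3 cfu/mL. Compounds dissolved in DMSO, final ≤2%, serially halved from 1000 to 0.24 µmol/L. Incubated at 35 °C and read at 24 and 48 h. MIC defined as 80% inhibition of control growth; run twice in duplicate.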

In test [11] the test system is Candida albicans. Put plainly: Inhibition of Candida albicans ATCC 44859 growth for 48 hours in vitro. The class given is functional. As to conditions: Candida albicans, ATCC 44859, 48 h; read-out: MIC. In short, it runs like this: as §1
In test [12] the test system is Pichia kudriavzevii. Nature of the test: Inhibition of Candida krusei E28 growth for 24 hours in vitro. The class given is functional. As to conditions: Pichia kudriavzevii, 24 h; read-out: MIC. In short, it runs like this:
as §1

Test [13] is described as follows: Inhibition of Trichophyton mentagrophytes 445 growth for 120 hours in vitro. The class given is functional, Arthroderma benhamiae. The settings on record: Trichophyton benhamiae, 120 h; read-out: MIC. In short, it runs like this:
(§4)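 Dermatophyte grown in MOPS-buffered (0.165 M, pH 7.0) RPMI 1640 containing L-glutamine, in an M27-A microdilution format. Inoculum 5 × 10^3 cfu/mL final. Compounds from DMSO stocks (≤2% final), 2-fold dilutions 1000–0.24 µmol/L. Incubated at 35 °C, growth judged visually at 72 and 120 h. MIC endpoint is 80% inhibition relative to control; measured twice in duplicate.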

Test [14] relates to Candida tropicalis. Put plainly: Inhibition of Candida tropicalis 156 growth for 48 hours in vitro. The class given is functional. In short, it runs like this: as §1
Test [15] concerns Nakaseomyces glabratus. Nature of the test: Inhibition of Candida glabrata 20/I growth for 48 hours in vitro. The class given is functional. In short, it runs like this: as §1
Test [16] relates to Nakaseomyces glabratus. Nature of the test: Inhibition of Candida glabrata 20/I growth for 24 hours in vitro. The class given is functional. Put shortly: as §1
Test [17] can be described thus: Inhibition of Trichophyton mentagrophytes 445 growth for 72 hours in vitro. The class given is functional, Arthroderma benhamiae. The settings on record: Trichophyton benhamiae, 72 h; read-out: MIC. Put shortly:
as §4

Test [18] deals with Aspergillus fumigatus. Nature of the test: Inhibition of Aspergillus fumigatus 231 growth for 48 hours in vitro. The class given is functional. The settings on record: Aspergillus fumigatus, 48 h; read-out: MIC. Put shortly:
as §2

The subject of test [19] is Candida albicans. Nature of the test: Inhibition of Candida albicans ATCC 44859 growth for 24 hours in vitro. The class given is functional. The settings on record: Candida albicans, ATCC 44859, 24 h; read-out: MIC. In short, it runs like this:
as §1

In test [20] the test system is Trichosporon beigelii. Nature of the test: Inhibition of Trichosporon beigelli 1188 for 48 hours in vitro. The class given is functional. As to conditions: Trichosporon beigelii, 48 h; read-out: MIC. In short, it runs like this:
as §3

For test [21], the system named is Candida parapsilosis. Put plainly: Inhibition of Candida parapsilosis ATCC 22019 growth for 48 hours in vitro. As to conditions: Lodderomyces parapsilosis, ATCC 22019, 48 h; read-out: MIC. The class given is functional. In short, it runs like this: as §1
Test [22] relates to Clavispora lusitaniae. Nature of the test: Inhibition of Candida lusitaniae 2446/I growth for 48 hours in vitro. The class given is functional. The settings on record: Clavispora lusitaniae, 48 h; read-out: MIC. Put shortly:
as §1

Test [23] relates to Pichia kudriavzevii. Put plainly: Inhibition of Candida krusei ATCC 6258 growth for 48 hours in vitro. The class given is functional. In short, it runs like this:
as §1

Test [24] has as its system Aspergillus fumigatus. Nature of the test: Inhibition of Aspergillus fumigatus 231 growth for 24 hours in vitro. The class given is functional. As to conditions: Aspergillus fumigatus, 24 h; read-out: MIC. Put shortly:
as §2

Setting [25] is: Lichtheimia corymbifera, 24 h, read-out: MIC.
Where [26] appears, read: Pichia kudriavzevii, ATCC 6258, 24 h, read-out: MIC.
The mark [27] stands for this setting: Pichia kudriavzevii, 48 h, read-out: MIC.
Where [28] appears, read: Pichia kudriavzevii, ATCC 6258, 48 h, read-out: MIC.

Take `COc1ccc(C2=CC(COC(=O)C(C)(C)C)OC2=O)cc1` (configuration not stated): the MIC came out at 31.2 µM (≈ 9.51 µg/mL) in the test with Candida albicans [1]; 62.5 µM (≈ 19 µg/mL) in the test on Lichtheimia corymbifera [2] (setting [25]); 31.2 µM (≈ 9.51 µg/mL) in the test with Candida parapsilosis [3]; 31.2 µM (≈ 9.51 µg/mL) in the test with Candida tropicalis [4]; 31.2 µM (≈ 9.51 µg/mL) in the test on Candida albicans [5]; 31.2 µM (≈ 9.51 µg/mL) in the test with Clavispora lusitaniae [6]. Moreover, the MIC in the test with Pichia kudriavzevii [7] (setting [26]) amounted to 62.5 µM (≈ 19 µg/mL); in the test with Lichtheimia corymbifera [8] it was 125 µM (≈ 38 µg/mL); in the test on Pichia kudriavzevii [9] (setting [27]) it was 125 µM (≈ 38 µg/mL); with Trichosporon beigelii [10], 62.5 µM (≈ 19 µg/mL); with Candida albicans [11], 15.6 µM (≈ 4.76 µg/mL); with Pichia kudriavzevii [12], 62.5 µM (≈ 19 µg/mL). The MIC was 7.81 µM (≈ 2.38 µg/mL) in [13]; 62.5 µM (≈ 19 µg/mL) in the test with Candida tropicalis [14] (Candida tropicalis, 48 h, read-out: MIC); 31.2 µM in the test on Nakaseomyces glabratus [15] (Nakaseomyces glabratus, 48 h, read-out: MIC); 31.2 µM with Nakaseomyces glabratus [16] (Nakaseomyces glabratus, 24 h, read-out: MIC); 7.81 µM (≈ 2.38 µg/mL) in [17]; 31.2 µM (≈ 9.51 µg/mL) in the test on Aspergillus fumigatus [18]. Moreover, the MIC turned out to be 0.98 µM (≈ 0.298 µg/mL) with Candida albicans [19]; 62.5 µM (≈ 19 µg/mL) in the test on Trichosporon beigelii [20]; 62.5 µM (≈ 19 µg/mL) in the test with Candida parapsilosis [21]; 31.2 µM (≈ 9.51 µg/mL) in the test on Clavispora lusitaniae [22]; 62.5 µM (≈ 19 µg/mL) with Pichia kudriavzevii [23] (setting [28]); 7.81 µM (≈ 2.38 µg/mL) with Aspergillus fumigatus [24].
On to `CC(C)(C)C(=O)OCC1C=C(c2ccc(Cl)c(Cl)c2)C(=O)O1` (stereo in doubt; (-)2c), for which the MIC is 7.81 µM (≈ 2.68 µg/mL) with Candida albicans [1]; 5.36 uM l-1 in the test with Lichtheimia corymbifera [2]; 7.81 µM (≈ 2.68 µg/mL) with Candida parapsilosis [3]; 3.91 µM (≈ 1.34 µg/mL) in the test on Candida albicans [5]; 3.91 µM (≈ 1.34 µg/mL) in the test on Clavispora lusitaniae [6]; 2.68 uM l-1 with Pichia kudriavzevii [7]. In addition, the MIC in the test with Lichtheimia corymbifera [8] came out at 62.5 µM (≈ 21.5 µg/mL); in the test on Pichia kudriavzevii [9], 5.36 uM l-1; with Candida albicans [11], 3.91 µM (≈ 1.34 µg/mL); in the test with Pichia kudriavzevii [12], 7.81 µM (≈ 2.68 µg/mL); with Candida tropicalis [14], 5.36 uM l-1; with Aspergillus fumigatus [18] it was 7.81 µM (≈ 2.68 µg/mL). Also, the MIC in the test on Candida albicans [19] is 1.95 µM (≈ 0.669 µg/mL); with Candida parapsilosis [21], 15.6 µM (≈ 5.36 µg/mL); in the test with Clavispora lusitaniae [22], 7.81 µM (≈ 2.68 µg/mL); in the test on Pichia kudriavzevii [23], 10.73 uM l-1.
On to `CC(=O)N1CCN(c2ccc(OCC3COC(Cn4ccnc4)(c4ccc(Cl)cc4Cl)O3)cc2)CC1` (configuration not stated) [KETOCONAZOLE], for which the MIC with Candida albicans [1] was below 0.056 µM; in the test with Lichtheimia corymbifera [2] (setting [25]) it was 31.2 µM (≈ 16.6 µg/mL); in the test with Candida parapsilosis [3], 0.11 µM (≈ 0.0585 µg/mL); in the test with Candida albicans [5], below 0.056 µM; with Clavispora lusitaniae [6], 0.056 µM (≈ 0.0298 µg/mL); in the test with Pichia kudriavzevii [7] (setting [26]), 1.96 µM (≈ 1.04 µg/mL). Further, the MIC turned out to be 31.2 µM (≈ 16.6 µg/mL) in the test with Lichtheimia corymbifera [8]; 3.91 µM (≈ 2.08 µg/mL) in the test with Pichia kudriavzevii [9] (setting [27]); 0.11 µM (≈ 0.0585 µg/mL) in the test with Candida albicans [11]; 3.91 µM (≈ 2.08 µg/mL) with Pichia kudriavzevii [12]; 15.6 µM (≈ 8.31 µg/mL) in the test with Aspergillus fumigatus [18]; 0.11 µM (≈ 0.0585 µg/mL) in the test with Candida albicans [19]. For the same compound, the MIC in the test with Candida parapsilosis [21] turned out to be 0.11 µM (≈ 0.0585 µg/mL); in the test on Clavispora lusitaniae [22], 0.11 µM (≈ 0.0585 µg/mL); in the test with Pichia kudriavzevii [23] (setting [28]), 1.96 µM (≈ 1.04 µg/mL).
As to `C[C@@H]1[C@H](O)[C@@H](C)/C=C/C=C/C=C/C=C/C=C/C=C/C=C/[C@H](O[C@@H]2O[C@H](C)[C@@H](O)[C@H](N)[C@@H]2O)C[C@@H]2O[C@](O)(C[C@@H](O)C[C@@H](O)[C@H](O)CC[C@@H](O)C[C@@H](O)CC(=O)O[C@H]1C)C[C@H](O)[C@H]2C(=O)O` [AMPHOTERICIN B], the MIC with Candida albicans [1], with Lichtheimia corymbifera [2] (setting [25]), in the test on Candida parapsilosis [3], in the test with Candida albicans [5], with Clavispora lusitaniae [6] and with Pichia kudriavzevii [7] (setting [26]) was 2.16 µM (≈ 2 µg/mL) throughout. Moreover, the MIC turned out to be 2.16 µM (≈ 2 µg/mL) with Lichtheimia corymbifera [8]; 4.33 µM (≈ 4 µg/mL) in the test with Pichia kudriavzevii [9] (setting [27]); 1.08 µM (≈ 0.998 µg/mL) with Candida albicans [11]; 2.16 µM (≈ 2 µg/mL) with Pichia kudriavzevii [12]; 2 µg/mL in the test on Nakaseomyces glabratus [15]; 2 µg/mL against Nakaseomyces glabratus [16]. In addition, the MIC turned out to be 0.54 µM (≈ 0.499 µg/mL) in the test with Aspergillus fumigatus [18]; 1.08 µM (≈ 0.998 µg/mL) in the test on Candida albicans [19]; 2.16 µM (≈ 2 µg/mL) with Candida parapsilosis [21]; 2.16 µM (≈ 2 µg/mL) with Clavispora lusitaniae [22]; 4.33 µM (≈ 4 µg/mL) in the test with Pichia kudriavzevii [23] (setting [28]).
